ChEMBL document CHEMBL3758079, “Design, synthesis and biological evaluation of chalconyl blended triazole allied organosilatranes as giardicidal and trichomonacidal agents” (Eur J Med Chem, 2016)

What was measured:
Giardia intestinalis = test: Antiparasitic activity against Giardia lamblia Portland 1 after 48 hrs by MTT assay; assay type: functional, organism-based; conditions: Giardia duodenalis, Portland 1, 48 h
Method in brief: (§1)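 Trophozoite cultures grown in 96-well plates at 37 °C for 24 h, then serial two-fold dilutions (0.9-15 μg/cm³) added from DMSO stocks, 0.5% DMSO as 100%-growth control. Incubated 48 h, then MTT 4 h at 37 °C in dark. Dissolved in DMSO, A570 read. IC50 from sigmoid dose-response. Run in duplicate, three independent experiments in triplicate.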

Trichomonas vaginalis = test: Antiparasitic activity against Trichomonas vaginalis 162 after 48 hrs by MTT assay; assay type: functional, organism-based; conditions: Trichomonas vaginalis, 162, 48 h; method in brief: as §1
[1] = Selectivity index, ratio of CC50 for HEK293 cells to IC50 for Trichomonas vaginalis 162; assay type: functional
[2] = Selectivity index, ratio of CC50 for human HeLa cells to IC50 for Trichomonas vaginalis 162; assay type: functional
[3] = Cytotoxicity against human HeLa cells after 18 hrs by MTT assay; assay type: cell-based
Method in brief: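 Cells (5×10^4/well) seeded in RPMI-1640 with 10% FBS, overnight at 37 °C. Compounds added at 100 to 1.56 µM for 18 h at 37 °C. MTT (5 mg/ml in PBS) added for 3-4 h, formazan dissolved in DMSO. CC50 is the concentration giving 50% growth inhibition relative to untreated cells.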

[4] = Cytotoxicity against HEK293 cells after 18 hrs by MTT assay; assay type: cell-based; conditions: human
[5] = Selectivity index, ratio of CC50 for HEK293 cells to IC50 for Giardia lamblia Portland 1; assay type: functional
[6] = Selectivity index, ratio of CC50 for human HeLa cells to IC50 for Giardia lamblia Portland 1; assay type: functional

Structure (SMILES)	IC50 (Giardia intestinalis) [µM]	IC50 (Trichomonas vaginalis) [µM]	Ratio CC50/IC50 [1]	Ratio CC50/IC50 [2]	CC50 at 18 h [3] [µM]	CC50 at 18 h [4] [µM]	Ratio CC50/IC50 [5]	Ratio CC50/IC50 [6]
COc1ccc(/C=C/C(=O)c2ccc(OCc3cn(CCC[Si]45OCCN(CCO4)CCO5)nn3)cc2)cc1	54.9	21.6						
Cc1ccc(/C=C/C(=O)c2ccccc2OCc2cn(CCC[Si]34OCCN(CCO3)CCO4)nn2)cc1	48	50						
Cc1ncc([N+](=O)[O-])n1CCO [METRONIDAZOLE]	62.5	55.9						
COc1ccc(/C=C/C(=O)c2ccccc2OCc2cn(CCC[Si]34OCCN(CCO3)CCO4)nn2)cc1	32.2	26.7						
COc1ccc(/C=C/C(=O)c2cccc(OCc3cn(CCC[Si]45OCCN(CCO4)CCO5)nn3)c2)cc1		30.3	8.81	6.7	203	267		
O=C(/C=C/c1ccc(Cl)cc1)c1ccc(OCc2cn(CCC[Si]34OCCN(CCO3)CCO4)nn2)cc1	33.1	21.9						
COc1ccc(/C=C/C(=O)c2cccc(OCc3cn(CCC[Si]45OCCN(CCO4)CCO5)nn3)c2)c(OC)c1OC	19.6	42.1	7.79	8.07	340	328	16.74	17.36
O=C(/C=C/c1ccccc1)c1cccc(OCc2cn(CCC[Si]34OCCN(CCO3)CCO4)nn2)c1	81	65.6						
COc1ccc(/C=C/C(=O)c2ccccc2OCc2cn(CCC[Si]34OCCN(CCO3)CCO4)nn2)c(OC)c1OC		21.3	13.39	10.92	232	285		
O=C(/C=C/c1ccccc1)c1ccccc1OCc1cn(CCC[Si]23OCCN(CCO2)CCO3)nn1	28.1	23.3	8.94	10.23	238	208	7.41	8.48
COc1ccc(/C=C/C(=O)c2ccc(OCc3cn(CCC[Si]45OCCN(CCO4)CCO5)nn3)cc2)c(OC)c1OC	30.2	18.2	14.78	12.46	227	270	8.94	7.53
COc1ccccc1/C=C/C(=O)c1ccc(OCc2cn(CCC[Si]34OCCN(CCO3)CCO4)nn2)cc1	40.9	22.7						
O=C(/C=C/c1ccc(Cl)cc1)c1ccccc1OCc1cn(CCC[Si]23OCCN(CCO2)CCO3)nn1	33.9	22.3						
COc1ccccc1/C=C/C(=O)c1cccc(OCc2cn(CCC[Si]34OCCN(CCO3)CCO4)nn2)c1	43.7	43.1						
COc1ccc(/C=C/C(=O)c2ccccc2OCc2cn(CCC[Si]34OCCN(CCO3)CCO4)nn2)c(OC)c1	35.4	22.1						
Cc1ccc(/C=C/C(=O)c2cccc(OCc3cn(CCC[Si]45OCCN(CCO4)CCO5)nn3)c2)cc1	131	101						
COc1ccccc1/C=C/C(=O)c1ccccc1OCc1cn(CCC[Si]23OCCN(CCO2)CCO3)nn1		23.8						
O=C(/C=C/c1ccc(Cl)cc1)c1cccc(OCc2cn(CCC[Si]34OCCN(CCO3)CCO4)nn2)c1	78.5	55.7						
O=C(/C=C/c1ccccc1)c1ccc(OCc2cn(CCC[Si]34OCCN(CCO3)CCO4)nn2)cc1	59.7	27.2						
COc1ccc(/C=C/C(=O)c2cccc(OCc3cn(CCC[Si]45OCCN(CCO4)CCO5)nn3)c2)c(OC)c1	43.9	43.8						
Cc1ccc(/C=C/C(=O)c2ccc(OCc3cn(CCC[Si]45OCCN(CCO4)CCO5)nn3)cc2)cc1	33.2	24.8	7.97	7.61	189	198	5.95	5.68
COc1ccc(/C=C/C(=O)c2ccc(OCc3cn(CCC[Si]45OCCN(CCO4)CCO5)nn3)cc2)c(OC)c1	31.9	22.9						
